pEC50: −log10 of the molar value. Active and inactive are the calls of the source. The rule behind the calls is not given here.
How the values were obtained:
[1] = system: Mus musculus; experiment: Antiplatelet activity in Balb/c mouse assessed as inhibition of ADP-induced aggregation measuring prolongation of bleeding time at 30 mg/kg body weight, iv; assay type: functional
How it was run: (§1)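 Anaesthetised Balb/c mice given compound iv (0.3, 3 or 30 mg/kg) or saline. Five minutes later 2 mm of the tail tip was cut and the tail placed vertically in saline. Time to first arrest of bleeding (no bleeding for 20 s) was recorded. Bars are standard deviation.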

[2] = system: Mus musculus; experiment: Antidiabetic activity in db+/db- diabetic mouse model assessed as reduction in blood glucose level at 30 mg/kg body weight, iv administered 10 min post glucose challenge measured over 15 to 120 mins; assay type: functional, organism-based; design: dose 30 mg/kg
How it was run: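 Male db+/db− mice, 8 weeks old, grouped by body weight and glucose, then fasted overnight. Oral glucose 2 g/kg by gavage. Compound 30 mg/kg iv as in the naive-animal OGTT; n = 5. Blood glucose by glucometer at −30, 0, 15, 30, 60 and 120 min.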

[3] = molecular target: P2Y purinoceptor 12 (Homo sapiens) (UniProt Q9H244); experiment: Antagonist activity at human P2Y12R expressed in […] cells assessed as intracellular calcium level in presence of ADP; assay type: functional, cell-based
Chain of P2Y purinoceptor 12 (Homo sapiens) (Q9H244 whole entry): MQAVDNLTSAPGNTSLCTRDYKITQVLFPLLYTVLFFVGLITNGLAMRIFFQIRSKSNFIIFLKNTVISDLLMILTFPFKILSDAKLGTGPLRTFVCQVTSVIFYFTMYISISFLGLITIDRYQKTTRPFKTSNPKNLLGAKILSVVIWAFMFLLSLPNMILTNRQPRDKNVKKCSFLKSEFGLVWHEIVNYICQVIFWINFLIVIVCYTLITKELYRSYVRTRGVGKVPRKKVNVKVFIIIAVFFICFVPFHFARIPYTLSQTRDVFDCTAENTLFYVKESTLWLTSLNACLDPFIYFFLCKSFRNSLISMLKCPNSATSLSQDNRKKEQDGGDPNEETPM

[4] = system: Rattus norvegicus; experiment: Antiplatelet activity in Lewis rat assessed as inhibition of ADP-induced aggregation measuring prolongation in bleeding time at 30 mg/kg body weight, po administered 30 mins prior to tail incision measured after 5 mins; assay type: functional, organism-based; design: dose 30 mg/kg
How it was run: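 Lewis rats given compound 30 mg/kg or aspirin 10 mg/kg PO 30 min before tail incision; n = 5. 2 mm tail tip cut, tail placed in saline. Time to first bleeding arrest (20 s without bleeding) was recorded, and blood volume was judged against calibrated volumes after brief 600g spin.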

[5] = system: Mus musculus; experiment: Antiplatelet activity in Balb/c mouse assessed as inhibition of ADP-induced aggregation measuring prolongation in bleeding time at 30 mg/kg body weight, iv administered prior to tail incision measured after 5 mins relative to active clopidogrel metabolite R-361015; assay type: functional; how it was run: as §1
[6] = Antiplatelet activity in human platelet rich plasma assessed as inhibition of ADP-induced platelet aggregation at 0.3 to 10 uM measured after 6 mins by aggregometry relative to control; assay type: functional
How it was run: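 Human platelet-rich plasma was obtained by spinning normal human plasma at 4400g for 30 s. PRP was incubated 15 min at 37 °C, then aggregation was induced with ADP (10 μM) and read after 6 min on a platelet aggregation profiler. PRP came from one subject, tested in duplicate. Prasugrel metabolite at 10 μM served as the positive control.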

[7] = system: Platelet; experiment: Antiplatelet activity in human platelet rich plasma assessed as inhibition of ADP-induced platelet aggregation measured after 6 mins by aggregometry; assay type: functional
How it was run: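 Human PRP obtained by centrifuging plasma at 4400g for 30 s. PRP was incubated 15 min at 37 °C with compound (0.3–10 μM), then aggregation was induced with ADP 10 μM and read after 6 min on a platelet aggregation profiler. Prasugrel metabolite 10 μM served as positive control. One donor, duplicates.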

[8] = system: Mus musculus; experiment: Antidiabetic activity in STZ treated fasted ICR mouse assessed as reduction in blood glucose level at 30 mg/kg body weight, iv administered 10 min post glucose challenge measured over 15 to 120 mins; assay type: functional, organism-based; design: dose 30 mg/kg
How it was run: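 Male ICR mice given STZ 100 mg/kg IP after 4 h fast. On day 10, after ~16 h overnight fast, oral D-glucose 1 g/kg was given at 0 min. Compound was dosed iv at 7.5, 15 or 30 mg/kg 10 min after glucose; saline controls. Blood glucose by glucometer at 15, 30, 60 and 120 min. n = 5.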

[9] = system: Rattus norvegicus; experiment: Antidiabetic activity in overnight fasted Wister Han rat assessed as reduction in blood glucose level at 30 mg/kg body weight, iv administered 10 mins post glucose challenge measured within 45 mins (reference value: 155 mg/dl); assay type: functional
[10] = (§2) Half life in human serum at 40 mM by HPLC; assay type: ADME, cell-free
How it was run: (§3)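 Serum came from a healthy volunteer's whole blood (12 h at 4 °C, spun 1500g, stored at −80 °C). A 40 mM stock in water was mixed with serum and RPMI-1640 (1:3 serum:medium) and incubated at 37 °C for up to 24 h.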

[11] = Half life in Tris buffer at pH 9.8 at 0.2 mg by HPLC in presence of alkaline phosphatase; assay type: physicochemical; details: in vitro
How it was run: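 Compound 0.2 mg incubated with calf intestine alkaline phosphatase 12.5 units in Tris-HCl/MgCl2 at final pH 9.8 and 37 °C. Sampled hourly for 8 h; reaction stopped at 80 °C for 15 min. Samples passed through an anion-exchange cartridge. Half-life from change in HPLC peak area.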

[12] = system: Serum; experiment: Ratio of half life of compound to half life of ADP in human serum at 40 mM by HPLC; assay type: ADME, cell-free; details: 40000 µM; how it was run: as §3
[13] = molecular target: P2Y purinoceptor 1 (Meleagris gallopavo, UniProt P49652); experiment: Agonist activity at turkey P2Y1R expressed in 1321N1 cells assessed as increase in intracellular calcium concentration by spectrofluorimetry; assay type: functional, cell-based
Chain of P2Y purinoceptor 1 (Meleagris gallopavo, UniProt P49652) (P49652 whole entry): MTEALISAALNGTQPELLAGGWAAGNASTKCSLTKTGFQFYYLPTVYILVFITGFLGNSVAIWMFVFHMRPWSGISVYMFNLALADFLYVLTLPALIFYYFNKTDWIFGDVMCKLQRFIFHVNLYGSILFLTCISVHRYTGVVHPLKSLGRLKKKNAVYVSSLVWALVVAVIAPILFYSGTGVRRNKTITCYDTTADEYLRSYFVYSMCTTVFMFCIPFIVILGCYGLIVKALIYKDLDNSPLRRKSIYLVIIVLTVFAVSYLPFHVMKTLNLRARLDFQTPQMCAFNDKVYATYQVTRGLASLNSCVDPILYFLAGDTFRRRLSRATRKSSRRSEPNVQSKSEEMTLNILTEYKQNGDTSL
How it was run: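 Cell suspensions were treated with nucleotide at various concentrations at 37 °C in 10 mM Hepes-buffered saline pH 7.4 with 1 mM CaCl2 and 1 mM MgCl2. Maximal [Ca2+]i rise was read by dual-excitation spectrofluorometry and fitted to give EC50. Three experiments on separate days.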

[14] = Half life in HCL/KCL buffer at pH 1.4 at 1.5 mg by HPLC; assay type: physicochemical
How it was run: (§4)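 Diastereomeric mixture, 1.5 mg, dissolved in 0.2 M HCl/KCl buffer adjusted to pH 1.4 and kept at 37 °C with hourly sampling. Parent HPLC peak integrated over time (TEAA/acetonitrile 88:12) and fitted to pseudo-first-order kinetics to give rate constant and t1/2.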

[15] = Chemical stability in HCL/KCL buffer at pH 1.4 assessed as hydrolysis rate constant of compound at 1.5 mg incubated for 24 hrs measured after every 1 hr over 12 hrs by HPLC; assay type: physicochemical; details: pH 1.4, 24 h; how it was run: as §4
[16] = Metabolic stability in human serum assessed as hydrolysis of compound at 40 mM incubated for 24 hrs measured after every 1 hr over 24 hrs by HPLC; assay type: ADME, cell-free; details: read-out: Drug metabolism
How it was run: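 40 mM stock in water, 4.5 μL, combined with 180 μL human serum (healthy volunteer) and 540 μL RPMI-1640 and incubated at 37 °C for up to 24 h. Aliquots were heated to 80 °C for 30 min, cleaned up, and analysed by HPLC. Heat-only controls were run without serum. Hydrolysis was followed from the change in HPLC peak area.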

[17] = molecular target: P2Y purinoceptor 2 (Homo sapiens) (UniProt P41231); experiment: Agonist activity at P2Y2R; assay type: functional
Chain of P2Y purinoceptor 2 (Homo sapiens) (P41231 whole entry): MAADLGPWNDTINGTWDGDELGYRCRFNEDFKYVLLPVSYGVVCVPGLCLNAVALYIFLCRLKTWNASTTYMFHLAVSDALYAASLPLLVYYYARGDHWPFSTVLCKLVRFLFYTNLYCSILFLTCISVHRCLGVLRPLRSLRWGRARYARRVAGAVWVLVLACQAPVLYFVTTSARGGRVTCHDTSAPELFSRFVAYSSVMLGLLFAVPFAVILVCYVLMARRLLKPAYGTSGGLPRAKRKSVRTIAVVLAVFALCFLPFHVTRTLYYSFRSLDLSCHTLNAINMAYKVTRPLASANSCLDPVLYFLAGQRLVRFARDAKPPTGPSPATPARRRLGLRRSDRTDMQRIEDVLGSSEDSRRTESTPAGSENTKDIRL

[18] = molecular target: P2Y purinoceptor 4 (Homo sapiens) (UniProt P51582); experiment: Agonist activity at P2Y4R; assay type: functional
Chain of P2Y purinoceptor 4 (Homo sapiens) (P51582 whole entry): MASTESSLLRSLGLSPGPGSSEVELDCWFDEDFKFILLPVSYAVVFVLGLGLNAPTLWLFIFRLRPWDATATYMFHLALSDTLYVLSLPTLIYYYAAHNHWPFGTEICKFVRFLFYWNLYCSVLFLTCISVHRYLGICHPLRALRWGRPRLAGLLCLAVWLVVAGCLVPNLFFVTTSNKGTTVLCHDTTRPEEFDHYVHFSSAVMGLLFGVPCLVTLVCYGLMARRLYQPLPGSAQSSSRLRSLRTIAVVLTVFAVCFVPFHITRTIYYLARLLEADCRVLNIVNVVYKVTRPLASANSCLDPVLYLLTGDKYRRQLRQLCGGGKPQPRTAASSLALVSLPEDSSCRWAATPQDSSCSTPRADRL

[19] = molecular target: P2Y purinoceptor 6 (Homo sapiens) (UniProt Q15077); experiment: Agonist activity at P2Y6R; assay type: functional
Chain of P2Y purinoceptor 6 (Homo sapiens) (Q15077 whole entry): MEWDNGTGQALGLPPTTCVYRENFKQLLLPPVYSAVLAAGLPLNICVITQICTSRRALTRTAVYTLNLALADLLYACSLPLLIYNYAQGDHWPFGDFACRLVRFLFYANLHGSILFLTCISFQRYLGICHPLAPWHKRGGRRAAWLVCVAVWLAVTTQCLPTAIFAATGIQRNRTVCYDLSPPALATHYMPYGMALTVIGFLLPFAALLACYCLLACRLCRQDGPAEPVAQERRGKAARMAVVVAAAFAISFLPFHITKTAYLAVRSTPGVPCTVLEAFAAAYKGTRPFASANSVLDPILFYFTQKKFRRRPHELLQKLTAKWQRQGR

[20] = system: Rattus norvegicus; experiment: Antiplatelet activity in Lewis rat assessed as inhibition of ADP-induced aggregation measuring prolongation in bleeding time at 10 mg/kg body weight, po administered 30 mins prior to tail incision measured after 5 mins; assay type: functional, organism-based; design: dose 10 mg/kg
How it was run: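 Anesthetized Lewis rats (n = 5) were dosed orally 30 min before the tail was cut. Then 2 mm of tail tip was removed and the tail was placed upright in a saline-filled tube. Time to first arrest of bleeding (no bleeding for 20 s) was recorded.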

[21] = system: Mus musculus; experiment: Antidiabetic activity in overnight fasted CD1 mouse assessed as reduction in blood glucose level at 30 mg/kg body weight, iv administered 10 mins post glucose challenge; assay type: functional, organism-based; design: dose 30 mg/kg
[22] = molecular target: P2Y purinoceptor 1 (Rattus norvegicus) (UniProt P49651); experiment: Agonist activity at rat P2Y1R assessed as glucose-dependent insulin secretion relative to control; assay type: functional
Chain of P2Y purinoceptor 1 (Rattus norvegicus) (P49651 whole entry): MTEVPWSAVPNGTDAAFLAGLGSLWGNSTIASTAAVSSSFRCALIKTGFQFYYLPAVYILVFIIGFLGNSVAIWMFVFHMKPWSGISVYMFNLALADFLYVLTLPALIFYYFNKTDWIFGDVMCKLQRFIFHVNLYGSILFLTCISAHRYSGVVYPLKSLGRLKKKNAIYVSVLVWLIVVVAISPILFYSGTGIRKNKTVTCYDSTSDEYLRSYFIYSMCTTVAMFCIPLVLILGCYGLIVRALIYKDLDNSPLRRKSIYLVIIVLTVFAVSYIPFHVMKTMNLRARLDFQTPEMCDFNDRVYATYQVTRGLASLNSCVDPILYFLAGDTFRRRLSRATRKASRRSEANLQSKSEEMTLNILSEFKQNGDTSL

[23] = molecular target: T1, P2Y purinoceptor 1 (Rattus norvegicus, UniProt P49651); experiment: Agonist activity at rat P2Y1R expressed in HEK293 cells assessed as release of intracellular calcium by fluorescence based assay; assay type: functional, cell-based
T1 sequence (P49651 whole entry): as above

[24] = molecular target: T1, P2Y purinoceptor 1; experiment: Agonist activity at rat P2Y1R assessed as glucose-dependent insulin secretion; assay type: functional
[25] = system: Serum; experiment: as §2; assay type: ADME, cell-free; details: 40000 µM; how it was run: as §3

## [BH3-][P@@](=O)(OC[C@H]1O[C@@H](n2cnc3c(N)nc(SC)nc32)[C@H](O)[C@@H]1O)OP(=O)([O-])[O-].[Na+].[Na+].[Na+]
[1]
  Time: 16 min
[2]
  Activity: Active
[3]
  Activity: Active
[4]
  inhibition: Active
[5]
  fold change (FC): 1.5
[6]
  fold change (FC): 3
[7]
  inhibition: Active
[8]
  Activity: Active
[9]
  Activity: 87 mg/dL
[10]
  half-life at 40000 µM: > 1440 min
[11]
  t1/2: 6 h

## CC(=O)Oc1cc2c(s1)CCN(C(C(=O)C1CC1)c1ccccc1F)C2 (stereo not given)
[1]
  Time: 9 min

## B[P@](=O)(OC[C@H]1O[C@@H](n2cnc3c(N)nc(SC)nc32)[C@H](O)[C@@H]1O)OP(=O)(O)OP(=O)(O)OC[C@H]1O[C@@H](n2cnc3c(N)nc(SC)nc32)[C@H](O)[C@@H]1O.CCCCN(CCCC)CCCC.CCCCN(CCCC)CCCC.CCCCN(CCCC)CCCC (single isomer, unassigned)
[12]
  Ratio: 7
[10]
  half-life at 40000 µM: 840 min
[13]
  pEC50: 6.72

## [BH3-]P(=O)(OC[C@H]1O[C@@H](n2cnc3c(N)nc(SC)nc32)[C@H](O)[C@@H]1O)OP(=O)([O-])[O-].[Na+].[Na+].[Na+] (mixture of isomers)
[14]
  half-life: 438 min
[15]
  Drug degradation: 2 ×10⁻⁵ /s
[16]
  metabolised at 24 h, 40000 µM: 30%
[17]
  Activity: inactive
[18]
  Activity: inactive
[19]
  Activity: inactive

## CC(=O)Oc1ccccc1C(=O)O
[20]
  inhibition: Active

## BP(=O)(OC[C@H]1O[C@@H](n2cnc3c(N)nc(SC)nc32)[C@H](O)[C@@H]1O)OP(=O)(O)OP(=O)(O)OC[C@H]1O[C@@H](n2cnc3c(N)nc(SC)nc32)[C@H](O)[C@@H]1O.CCCCN(CCCC)CCCC.CCCCN(CCCC)CCCC.CCCCN(CCCC)CCCC (mixture of isomers)
[17]
  Activity: inactive
[18]
  Activity: inactive
[19]
  Activity: inactive

## B[P@](=O)(OC[C@H]1O[C@@H](n2cnc3c(N)nc(SC)nc32)[C@H](O)[C@@H]1O)OP(=O)(O)O
[21]
  Activity: inactive
[13]
  pEC50: 5.96

## B[P@@](=O)(OC[C@H]1O[C@@H](n2cnc3c(N)nc(SC)nc32)[C@H](O)[C@@H]1O)OP(=O)(O)OP(=O)(O)O
[22]
  fold change (FC): 9
[23]
  pEC50: 8.59
[24]
  pEC50: 7.55

## B[P@@](=O)(OC[C@H]1O[C@@H](n2cnc3c(N)nc(SC)nc32)[C@H](O)[C@@H]1O)OP(=O)(O)OP(=O)(O)OC[C@H]1O[C@@H](n2cnc3c(N)nc(SC)nc32)[C@H](O)[C@@H]1O.CCCCN(CCCC)CCCC.CCCCN(CCCC)CCCC.CCCCN(CCCC)CCCC
[12]
  Ratio: 7
[10]
  half-life at 40000 µM: 840 min
[13]
  pEC50: 6.85

## B[P@](=O)(OC[C@H]1O[C@@H](n2cnc3c(N)ncnc32)[C@H](O)[C@@H]1O)OP(=O)(O)O
[13]
  pEC50: 6.02

## Nc1ncnc2c1ncn2[C@@H]1O[C@H](COP(=O)(O)OP(=O)(O)O)[C@@H](O)[C@H]1O [ADENOSINE DIPHOSPHATE]
[25]
  t1/2: 2 h
[11]
  t1/2: 4 h

## BP(=O)(OC[C@H]1O[C@@H](n2cnc3c(N)ncnc32)[C@H](O)[C@@H]1O)OP(=O)(O)O (stereo not given in full)
[17]
  Activity: inactive
[18]
  Activity: inactive
[19]
  Activity: inactive

## CSc1nc(N)c2ncn([C@@H]3O[C@H](COP(=O)(O)OP(=O)(O)O)[C@@H](O)[C@H]3O)c2n1
[25]
  t1/2: 23 h
[16]
  metabolised at 24 h, 40000 µM: 50%
[11]
  t1/2: 4.5 h

## [BH3-][P@@](=O)(OC[C@H]1O[C@@H](n2cnc3c(N)ncnc32)[C@H](O)[C@@H]1O)OP(=O)([O-])[O-].[Na+].[Na+].[Na+]
[25]
  t1/2: 3.5 h
[13]
  pEC50: 6.66
[11]
  t1/2: 4.2 h

From ChEMBL document CHEMBL2177082, “Identification of a promising drug candidate for the treatment of type 2 diabetes based on a P2Y(1) receptor agonist” (J Med Chem, 2012)
